Laboratory results taken from ChEMBL document CHEMBL4393683, “A combinatorial approach for the discovery of drug-like inhibitors of 15-lipoxygenase-1” (Eur J Med Chem, 2019).
Activity calls are given as the source filed them. The calls are words filed in the database; no cut-off is given here.

What was measured:
[1] = Stability of compund in pH 7.5 HEPES buffer at 25 uM in presence of human recombinant N-terminal His6-tagged 15-LOX1 expressed in Escherichia coli BL21(DE3) by UV absorption analysis; type: physicochemical; details: pH 7.5, 25 µM
Procedure, shortened: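 LA-free control in 25 mM HEPES pH 7.5 at 25 µM compound, run in triplicate. Buffer plus compound was mixed with 10 µL ethanol in place of substrate, then 15-LOX-1 enzyme solution was added. DMSO/buffer served as the vehicle control and buffer replaced enzyme in the blank. Absorbance at 234 nm was monitored over time.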

[2] = Antioxidant activity assessed as DPPH radical scavenging activity incubated for 15 mins under dark condition by spectrophotometric method; type: functional
Procedure, shortened: (§1)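 DPPH radical-scavenging assay run in triplicate in MeOH with 10% DMSO. Compounds were serially diluted 10-fold from a top concentration of 1 mM, or 250 or 500 µM for some, down to 1 nM, with DPPH fixed at 0.1 mM. Incubation was 15 min at ambient temperature, protected from light, with A517 read. The compound-only series was subtracted, data normalized to no-inhibitor absorbance, and EC50 fitted by nonlinear dose–response.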

[3] = Stability of compund in pH 7.5 HEPES buffer at 25 uM in presence of substrate linoleic acid by UV absorption analysis; type: physicochemical; details: pH 7.5, 25 µM
Procedure, shortened: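 Enzyme-free control in 25 mM HEPES pH 7.5 at 25 µM compound, run in triplicate, with buffer replacing enzyme. 10 µL of 500 µM linoleic acid stock in ethanol was added; ethanol alone served as the blank, and DMSO/buffer as the vehicle control. Absorbance at 234 nm was monitored over time.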

[4] = Antioxidant activity assessed as ferric ion reducing activity by measuring Fe2+ levels using Fe2+-TPTZ measured 15 secs for 5 mins by FRAP assay; type: functional
[5] = molecular target: T1, Polyunsaturated fatty acid lipoxygenase ALOX15 (Homo sapiens, UniProt P16050); experiment: Inhibition of human recombinant N-terminal His6-tagged 15-LOX1 expressed in Escherichia coli BL21(DE3) using linoleic acid as substrate preincubated for 8 mins followed by substrate addition by UV absorption analysis
T1 sequence (P16050 whole entry): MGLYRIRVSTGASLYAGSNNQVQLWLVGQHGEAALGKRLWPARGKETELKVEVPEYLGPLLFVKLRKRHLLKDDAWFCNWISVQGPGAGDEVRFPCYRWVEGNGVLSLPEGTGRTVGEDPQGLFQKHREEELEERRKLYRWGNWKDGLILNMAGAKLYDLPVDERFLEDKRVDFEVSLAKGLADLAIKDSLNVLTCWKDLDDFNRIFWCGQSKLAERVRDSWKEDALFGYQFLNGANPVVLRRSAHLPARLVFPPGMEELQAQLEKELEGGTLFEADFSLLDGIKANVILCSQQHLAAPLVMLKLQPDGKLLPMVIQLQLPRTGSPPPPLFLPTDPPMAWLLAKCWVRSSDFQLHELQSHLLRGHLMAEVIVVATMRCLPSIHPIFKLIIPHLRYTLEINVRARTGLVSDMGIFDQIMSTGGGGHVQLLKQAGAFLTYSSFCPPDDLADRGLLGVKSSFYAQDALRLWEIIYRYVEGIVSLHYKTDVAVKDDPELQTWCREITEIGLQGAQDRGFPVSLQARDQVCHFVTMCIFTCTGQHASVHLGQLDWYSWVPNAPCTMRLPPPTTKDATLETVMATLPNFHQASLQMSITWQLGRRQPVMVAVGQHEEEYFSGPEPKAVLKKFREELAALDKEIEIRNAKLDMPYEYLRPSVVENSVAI

[6] = Antioxidant activity assessed as DPPH radical scavenging activity at 500 uM incubated for 15 mins under dark condition by spectrophotometric method; type: functional; procedure, shortened: as §1
[7] = Antioxidant activity assessed as DPPH radical scavenging activity at 250 uM incubated for 15 mins under dark condition by spectrophotometric method; type: functional; procedure, shortened: as §1

SMILES	Stability [1]	Stability [3]	IC50 [5] [µM]	Activity [2]	Activity [4] [µmol/L]	other results
CCOC(=O)c1[nH]c2cc(Cl)ccc2c1/C=N/NC(=O)COc1ccc(Cl)cc1Cl	Stable	Stable	–	inactive	< 50	–
CCOC(=O)c1[nH]c2cc(Cl)ccc2c1/C=N/NC(=O)Cc1cccs1	–	–	> 10	–	–	–
CCOC(=O)c1[nH]c2cc(Cl)ccc2c1C=O	–	–	–	inactive	< 50	–
CCCCC(=O)N/N=C/c1c(C(=O)OCC)[nH]c2cc(Cl)ccc12	–	–	> 10	–	–	–
CCOC(=O)c1[nH]c2cc(Cl)ccc2c1/C=N/NC(=O)COc1ccc(Cl)cc1	Stable	Stable	–	–	< 50	Activity [6]: inactive
CCOC(=O)c1[nH]c2cc(Cl)ccc2c1/C=N/NC(=O)Cc1cccnc1	Stable	Stable	–	inactive	< 50	–
CCOC(=O)c1[nH]c2cc(Cl)ccc2c1/C=N/NC(=O)C1CCN(C(=O)OC(C)(C)C)CC1	Stable	Stable	0.47	inactive	< 50	–
CCOC(=O)c1[nH]c2cc(Cl)ccc2c1/C=N/NC(=O)CNc1cccc([N+](=O)[O-])c1	–	–	> 10	–	–	–
CCOC(=O)c1[nH]c2cc(Cl)ccc2c1/C=N/NC(=O)COc1ccccc1Cl	Stable	Stable	–	–	< 50	Activity [7]: inactive
CCOC(=O)c1[nH]c2cc(Cl)ccc2c1/C=N/NC(=O)CSc1nc2ccccc2[nH]1	Stable	Stable	–	inactive	< 50	–
CCOC(=O)c1[nH]c2cc(Cl)ccc2c1/C=N/NC(=O)COc1ccccc1	–	–	> 10	–	< 50	Activity [6]: inactive
CCOC(=O)c1[nH]c2cc(Cl)ccc2c1/C=N/NC(=O)Cc1ccccc1	–	–	> 10	inactive	< 50	–
CCOC(=O)c1[nH]c2cc(Cl)ccc2c1/C=N/NC(=O)Cc1ccc(OC)c(OC)c1	Stable	Stable	–	–	< 50	Activity [7]: inactive
O=C1O[C@H]([C@@H](O)CO)C(O)=C1O [ASCORBIC ACID]	–	–	–	–	–	EC50 [2]: 17.2 µM
CCOC(=O)c1[nH]c2cc(Cl)ccc2c1/C=N/NC(=O)COc1ccc([N+](=O)[O-])cc1	–	–	> 10	–	–	–

The next lines start with results.

Stability [1]	Stability [3]	IC50 [5] [µM]	SMILES	Activity [2]	Activity [4] [µmol/L]	other results
–	–	> 10	CCOC(=O)c1[nH]c2cc(Cl)ccc2c1/C=N/NC(=O)CC1CCCC1	–	–	–
–	–	4.22	CCOC(=O)c1[nH]c2cc(Cl)ccc2c1/C=N/NC(=O)c1cc(C(C)(C)C)nn1Cc1cccc(C)c1	inactive	< 50	–
–	–	> 10	CCOC(=O)c1[nH]c2cc(Cl)ccc2c1/C=N/NC(=O)CCc1ccccc1	–	–	–
–	–	> 10	CCOC(=O)c1[nH]c2cc(Cl)ccc2c1/C=N/NC(=O)COc1cccc2ccccc12	–	–	–
–	–	> 10	CCOC(=O)c1[nH]c2cc(Cl)ccc2c1/C=N/NC(=O)CCCOc1ccc(Cl)cc1Cl	–	–	–
–	–	> 10	CCOC(=O)c1[nH]c2cc(Cl)ccc2c1/C=N/NC(=O)[C@H](Cc1ccccc1)NC(=O)OC(C)(C)C	–	–	–
Stable	Stable	1.8	CCOC(=O)c1[nH]c2cc(Cl)ccc2c1/C=N/NC(=O)Cc1cccc(O)c1	inactive	< 50	–
–	–	> 10	CCOC(=O)c1[nH]c2cc(Cl)ccc2c1/C=N/NC(=O)CCC(C)C	–	–	–
